What all share (assay type): protein assay
The target in assay [1] is T1, S-adenosylmethionine synthetase (MAT 1 and MAT 2) (Rattus norvegicus, UniProt P13444+P18298). Kind of assay: Compound was tested for inhibition constant with kidney form of M-2 variants of Rat methionine adenosyltransferase when ATP was the variable substrate. The gist of the method: (§1)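 Rat M-2 (normal tissue) isozyme. With methionine as the variable substrate, MgATP was fixed at 2 mM. With MgATP as the variable substrate, methionine was fixed at 60 µM. The MgATP KM was 0.14 mM. Ki values come from kinetic analysis of inhibition against each substrate.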

In assay [2] the target is T1, S-adenosylmethionine synthetase (MAT 1 and MAT 2). Kind of assay: Compound was tested for inhibition constant with kidney form of M-T variants of Rat methionine adenosyltransferase when ATP was the variable substrate.
The target is the same in assay [3]. The assay is described as follows: Compound was tested for inhibition constant with kidney form of M-T variants of Rat methionine adenosyltransferase when Methionine was the variable substrate.
Assay [4] shares this target. Kind of assay: Compound was tested for inhibition constant with kidney form of M-2 variants of Rat methionine adenosyltransferase when Methionine was the variable substrate. The gist of the method:
as §1

For orientation: Ki means the dissociation constant of the complex between target and ligand, obtained from inhibition or displacement. Regarding `Nc1ncnc2c1ncn2[C@@H]1O[C@H]([C@@H](CCSCCC(N)C(=O)O)OP(=O)(O)OP(=O)(O)NP(=O)(O)O)[C@@H](O)[C@H]1O` (some centres not stated), the Ki came to 110 nM in assay [1], 160 nM in assay [2], 1100 nM in assay [3] and 2100 nM in assay [4].
In the same order, the values of `Nc1ncnc2c1ncn2[C@@H]1O[C@H]([C@H](CCSCCC(N)C(=O)O)OP(=O)(O)OP(=O)(O)NP(=O)(O)O)[C@@H](O)[C@H]1O` (some centres not stated) are 270 nM, 410 nM, 2700 nM and 5400 nM.
In the same order, the values of `Nc1ncnc2c1ncn2[C@@H]1O[C@H]([C@H](CSCCC(N)C(=O)O)OP(=O)(O)OP(=O)(O)NP(=O)(O)O)[C@@H](O)[C@H]1O` (some centres not stated) are 130 nM, 210 nM, 670 nM and 650 nM.
